Data: ChEMBL document CHEMBL2057082, “Discovery of N-(4-methoxy-7-methylbenzo[d]thiazol-2-yl)isonicatinamide, ML293, as a novel, selective and brain penetrant positive allosteric modulator of the muscarinic 4 (M4) receptor” (Bioorg Med Chem Lett, 2012)
Calls of active or inactive are those of the source. No cut-off for these calls is given here.

Experiments:
[1] = target: T1, Muscarinic acetylcholine receptor M5 (Homo sapiens) (UniProt P08912); assay: Activity at human M5 receptor expressed in CHO cells coexpressing Gqi5 assessed as effect on acetylcholine induced calcium mobilization up to 30 uM incubated for 144 secs prior to acetylcholine addition by Fluo-4-AM staining; type: functional, cell-based
T1 sequence (whole entry): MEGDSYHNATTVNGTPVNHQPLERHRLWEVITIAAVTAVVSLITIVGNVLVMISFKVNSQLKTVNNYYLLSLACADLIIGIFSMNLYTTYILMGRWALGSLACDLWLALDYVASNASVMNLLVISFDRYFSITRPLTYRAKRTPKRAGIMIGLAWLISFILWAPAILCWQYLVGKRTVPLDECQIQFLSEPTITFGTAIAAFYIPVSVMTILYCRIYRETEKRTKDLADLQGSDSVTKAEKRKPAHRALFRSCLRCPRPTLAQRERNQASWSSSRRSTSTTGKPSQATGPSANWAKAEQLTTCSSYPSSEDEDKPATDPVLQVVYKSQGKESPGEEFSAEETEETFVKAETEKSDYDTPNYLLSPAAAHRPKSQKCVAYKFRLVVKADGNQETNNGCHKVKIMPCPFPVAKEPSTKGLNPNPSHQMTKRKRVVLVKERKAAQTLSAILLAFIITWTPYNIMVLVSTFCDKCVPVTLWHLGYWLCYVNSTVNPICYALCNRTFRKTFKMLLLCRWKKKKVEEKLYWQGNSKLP

[2] = target: Muscarinic acetylcholine receptor M3 (Homo sapiens) (UniProt P20309); assay: Activity at human M3 receptor expressed in CHO cells coexpressing Gqi5 assessed as effect on acetylcholine induced calcium mobilization up to 30 uM incubated for 144 secs prior to acetylcholine addition by Fluo-4-AM staining; type: functional, cell-based
Chain of Muscarinic acetylcholine receptor M3 (Homo sapiens) (P20309 whole entry, looked up): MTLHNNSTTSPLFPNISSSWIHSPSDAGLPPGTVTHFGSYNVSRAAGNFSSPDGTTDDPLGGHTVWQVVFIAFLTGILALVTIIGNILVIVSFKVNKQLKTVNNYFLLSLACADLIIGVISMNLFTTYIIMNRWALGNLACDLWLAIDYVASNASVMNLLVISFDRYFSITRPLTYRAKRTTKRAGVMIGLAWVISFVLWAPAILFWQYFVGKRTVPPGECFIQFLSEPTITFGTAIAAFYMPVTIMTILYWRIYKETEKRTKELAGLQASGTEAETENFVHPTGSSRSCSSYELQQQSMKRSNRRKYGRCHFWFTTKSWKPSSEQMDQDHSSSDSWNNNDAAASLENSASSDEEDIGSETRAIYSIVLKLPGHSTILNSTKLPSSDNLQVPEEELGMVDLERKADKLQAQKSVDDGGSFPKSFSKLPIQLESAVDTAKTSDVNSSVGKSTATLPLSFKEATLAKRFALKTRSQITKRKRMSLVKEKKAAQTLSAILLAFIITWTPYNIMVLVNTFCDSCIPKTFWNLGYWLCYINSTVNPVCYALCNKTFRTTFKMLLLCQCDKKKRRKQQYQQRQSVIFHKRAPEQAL

[3] = target: T2, Muscarinic acetylcholine receptor M2 (Homo sapiens) (UniProt P08172); assay: Activity at human M2 receptor expressed in CHO cells coexpressing Gqi5 assessed as effect on acetylcholine induced calcium mobilization up to 30 uM incubated for 144 secs prior to acetylcholine addition by Fluo-4-AM staining; type: functional, cell-based
T2 sequence (whole entry): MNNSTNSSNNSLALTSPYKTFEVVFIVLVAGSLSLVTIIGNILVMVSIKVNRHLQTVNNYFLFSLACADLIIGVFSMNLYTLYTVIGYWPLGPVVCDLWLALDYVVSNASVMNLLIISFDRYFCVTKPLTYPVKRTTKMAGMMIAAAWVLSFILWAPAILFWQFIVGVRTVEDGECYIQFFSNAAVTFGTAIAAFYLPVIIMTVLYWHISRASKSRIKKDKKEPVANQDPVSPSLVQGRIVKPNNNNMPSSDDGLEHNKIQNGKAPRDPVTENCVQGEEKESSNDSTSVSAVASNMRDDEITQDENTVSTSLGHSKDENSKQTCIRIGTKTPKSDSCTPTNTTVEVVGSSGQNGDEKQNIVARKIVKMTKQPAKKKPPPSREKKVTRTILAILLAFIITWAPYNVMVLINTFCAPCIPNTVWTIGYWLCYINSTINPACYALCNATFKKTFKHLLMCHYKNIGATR
In short: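 Off-target mode: CHO-K1 lines stably expressing hM1, hM3 or hM5 (wild-type) or hM2 cotransfected with Gqi5, plated 15,000 cells/well, grown overnight at 37 °C. Fluo-4 AM loading 45 min at 37 °C in HBSS/20 mM HEPES/2.5 mM probenecid. Compound (up to 30 µM, 0.3% DMSO final) added 144 s before ACh. Calcium read kinetically at 37 °C.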

[4] = target: T3, Muscarinic acetylcholine receptor M1 (Homo sapiens) (UniProt P11229); assay: Activity at human M1 receptor expressed in CHO-K1 cells coexpressing Gqi5 assessed as effect on acetylcholine induced calcium mobilization up to 30 uM incubated for 144 secs prior to acetylcholine addition by Fluo-4-AM staining; type: functional, cell-based
T3 sequence (whole entry): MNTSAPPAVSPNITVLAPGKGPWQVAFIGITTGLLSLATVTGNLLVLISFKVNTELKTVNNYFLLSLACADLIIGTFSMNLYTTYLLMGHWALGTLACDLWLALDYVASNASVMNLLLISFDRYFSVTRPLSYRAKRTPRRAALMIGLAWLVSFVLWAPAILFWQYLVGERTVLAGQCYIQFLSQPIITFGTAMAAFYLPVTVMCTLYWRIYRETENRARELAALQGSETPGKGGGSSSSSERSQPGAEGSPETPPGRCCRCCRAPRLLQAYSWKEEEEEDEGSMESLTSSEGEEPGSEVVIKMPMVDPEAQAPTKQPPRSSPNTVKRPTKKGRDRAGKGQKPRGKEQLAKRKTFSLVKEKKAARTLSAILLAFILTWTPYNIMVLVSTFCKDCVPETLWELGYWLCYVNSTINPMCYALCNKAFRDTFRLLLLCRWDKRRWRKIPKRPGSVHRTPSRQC

[5] = target: T4, Muscarinic acetylcholine receptor M4 (Homo sapiens) (UniProt P08173); assay: Positive allosteric modulation of human M4 receptor expressed in CHO-K1 cells coexpressing Gqi5 assessed as potentiation of acetylcholine-mediated calcium mobilization incubated for 144 secs prior to acetylcholine addition by Fluo-4-AM staining relative to acetylcholine; type: functional, cell-based
T4 sequence (whole entry): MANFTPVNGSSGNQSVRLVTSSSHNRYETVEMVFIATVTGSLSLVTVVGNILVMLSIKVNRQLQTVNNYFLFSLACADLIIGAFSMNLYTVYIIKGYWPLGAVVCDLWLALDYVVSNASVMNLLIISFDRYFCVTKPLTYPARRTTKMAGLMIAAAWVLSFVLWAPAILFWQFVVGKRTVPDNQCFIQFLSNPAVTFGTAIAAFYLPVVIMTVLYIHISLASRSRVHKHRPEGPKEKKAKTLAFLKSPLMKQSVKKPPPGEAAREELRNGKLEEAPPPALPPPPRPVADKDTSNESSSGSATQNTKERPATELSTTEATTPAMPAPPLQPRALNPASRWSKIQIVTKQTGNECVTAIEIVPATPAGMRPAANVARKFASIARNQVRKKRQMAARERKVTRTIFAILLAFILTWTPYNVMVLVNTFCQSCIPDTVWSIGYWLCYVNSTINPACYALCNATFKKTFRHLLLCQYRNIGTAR
In short: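 hM4-Gqi5 CHO-K1 cells, plated overnight, loaded with Fluo-4 AM (45 min, 37 °C). Compound (0.3% DMSO final) preincubated 144 s, then ACh EC20 added, and EC80 added 86 s later; 1 mM ACh wells for normalization. Calcium read at 37 °C, normalized to baseline and then to maximal ACh response. EC50 from four-parameter logistic fit; three independent determinations in triplicate.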

[6] = target: T5, Muscarinic acetylcholine receptor M4 (Homo sapiens, UniProt P08173); assay: Positive allosteric modulation of human M4 receptor expressed in CHO-K1 cells coexpressing Gqi5 assessed as potentiation of acetylcholine-mediated calcium mobilization incubated for 144 secs prior to acetylcholine addition by Fluo-4-AM staining; type: functional, cell-based
T5 sequence (P08173 whole entry): T4 sequence (whole entry)
In short: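 hM4 stably cotransfected with chimeric Gqi5 in CHO-K1 cells. Cells plated overnight at 37 °C, loaded with Fluo-4 AM for 45 min at 37 °C in HBSS/20 mM HEPES/2.5 mM probenecid. Compound pretreated 144 s (0.3% DMSO final), then EC20 ACh, then EC80 ACh 86 s later; kinetic fluorescence at 37 °C.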

[7] = Drug uptake in rat brain assessed per gram of tissue at 10 mg/kg, po administered as single dose measured at 1 hr; type: ADME, organism-based; set-up: dose 10 mg/kg, route oral; conditions: read-out: Drug uptake
In short: (§1)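 Rats got a single 10 mg/kg oral dose. At a single 1 h time point, brain (ng/g tissue), plasma and hepatic portal vein concentrations were measured, giving brain:plasma and portal vein:plasma ratios. The portal vein:plasma ratio was taken as an indicator of the extent of oxidative metabolism.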

[8] = Drug uptake in rat hepatic portal vein at 10 mg/kg, po administered as single dose measured at 1 hr; type: ADME, organism-based; set-up: dose 10 mg/kg, route oral; conditions: read-out: Drug uptake; in short: as §1
[9] = Plasma concentration in rat at 10 mg/kg, po administered as single dose measured at 1 hr; type: ADME, organism-based; set-up: dose 10 mg/kg, route oral
In short: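 Rats received a single 10 mg/kg oral dose. At 1 h, drug was measured in brain (ng/g), plasma and hepatic portal vein, and brain:plasma and HPV:plasma ratios were calculated.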

[10] = Plasma clearance in rat at 1mg/kg, iv; type: ADME, organism-based
[11] = AUC in rat at 1 mg/kg, iv; type: ADME, organism-based; set-up: dose 1 mg/kg, route intravenous; conditions: plasma
[12] = Volume of distribution at steady state in rat at 1 mg/kg, iv; type: ADME, organism-based; set-up: dose 1 mg/kg, route intravenous; conditions: in vivo, read-out: Vdss
[13] = Mean residence time in rat at 1 mg/kg, iv; type: ADME, organism-based; set-up: dose 1 mg/kg, route intravenous; conditions: in vivo
[14] = Half life in rat at 1 mg/kg, iv; type: ADME, organism-based; set-up: dose 1 mg/kg, route intravenous; conditions: in vivo
Brain = assay: Fraction unbound in rat brain homogenate; type: ADME, tissue-based
In short: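 Binding was measured in rat brain homogenate and reported as % unbound fraction.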

Plasma [15] = assay: Fraction unbound in human plasma; type: ADME, cell-free
In short: (§2)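 Plasma protein binding was measured by equilibrium dialysis in human and rat plasma and reported as % unbound.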

Plasma [16] = assay: Fraction unbound in rat plasma; type: ADME, cell-free; in short: as §2
[17] = Intrinsic clearance in rat liver microsomes; type: ADME, Microsome; conditions: read-out: CLH
In short: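 Intrinsic clearance was measured in human and rat hepatic microsomes to assess oxidative metabolism, with predicted hepatic clearance given in mL/min/kg.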

Structure (SMILES): COc1ccc(C)c2sc(NC(=O)c3ccncc3)nc12
- Activity [1]: inactive
- Activity [2]: inactive
- Activity [3]: inactive
- Activity [4]: inactive
- %max [5]: 65.2%
- EC50 [6]: 1.29 µM
- concentration at 1 h [7]: 3090 ng/g
- concentration at 1 h [8]: 3070 ng/mL
- concentration at 1 h [9]: 3740 ng/mL
- clearance [10]: 11.5 mL/min/kg
- AUC [11]: 1440 ng·h/mL
- Vd [12]: 0.97 L/kg
- MRT [13]: 1.42 h
- half-life [14]: 0.95 h
- Fu (Brain): 0.9%
- Fu (Plasma [15]): 1%
- Fu (Plasma [16]): 3.2%
- CLint scaled [17]: 48.5 mL/min/kg
